Results from article PMC6585844 (Clinical Pharmacology in Drug Development, 2018).
Values joined by “and” are separate entries in the source; they are usually repeats but may differ in a detail not shown here. Identical values can stand only once. Like-named read-outs stand apart in the source and are kept apart here.

Key:
Multiple‐dose = assay type: in vivo, human; settings: for AUCτ, mean ± SD: after last of 9 multiple doses; for Cmax / Tmax: human, plasma, oral
Outline: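 After the single dose, the same subjects took the assigned dose twice daily, 9 doses, with only a morning dose on the final day. Morning doses were fasted; evening doses were taken without regard to meals. Plasma was sampled predose on days 3–7 (A–D) or 4–8 (E), then 0.5–12 h postdose. AUCτ by trapezoidal method; fluctuation 100*(Cmax−Cmin)/Cavg; accumulation as AUCτ/AUC0-t.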

[1] = assay type: in vivo, human; settings: for AUC0‐t, mean ± SD: fasted, plasma to 48 h
Outline: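 Healthy adults, cohorts A–E (n = 6 each), single oral tablet dose (25–400 mg) with 8 oz water after ≥10 h fast plus 4 h more. Potassium-EDTA plasma sampled predose and 0.5–48 h, stored −70°C ≤62 days, solid-supported liquid-liquid extraction. AUC0-t by trapezoidal method; AUC0-∞ = AUC0-t + Clast/λ. BQL values taken as zero. Power-model dose proportionality with 95% CI.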

[2] = tested on: hypokalemic PP and hyperkalemic PP; settings: doses from approximately 100 to 200 mg/day, versus placebo; cited from earlier work
Safety/tolerability = assay type: in vivo, human
Outline: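 Open-label oral dose escalation. Cohorts A–E received 10 doses (1 single, then 9 twice daily). Cohort F (n = 6) took titrated twice-daily doses of 100–800 mg/day on days 1–14, up to 28 doses, and was assessed for safety only. Vital signs were taken at screening, baseline and each study day, with a 12-lead ECG at screening. AEs were recorded when reported.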

[3] = tested on: cytochrome P450 (CYP) 2C9; settings: cited from earlier work
[4] = Cohort A 25 mg single oral dose (n = 6)
[5] = Cohort B 50 mg single oral dose (n = 6)
[6] = Cohort C 100 mg single oral dose (n = 6)
[7] = Cohort D 200 mg single oral dose (n = 6)
[8] = Cohort E 400 mg single oral dose (n = 6)
[9] = Cohort A (n = 6): 1 × 25 mg then 9 × 25 mg BID
[10] = Cohort B (n = 6): 1 × 50 mg then 9 × 50 mg BID
[11] = Cohort C (n = 6): 1 × 100 mg then 9 × 100 mg BID
[12] = Cohort D (n = 6): 1 × 200 mg then 9 × 200 mg BID
[13] = Cohort E (n = 6): 1 × 400 mg then 9 × 400 mg BID
[14] = Cohort F (n = 6): dose titration 50 to 400 mg BID, up to 28 doses

NS(=O)(=O)c1cc(Cl)c(Cl)c(S(N)(=O)=O)c1 [dichlorphenamide]
Cavg, mean ± SD (Multiple‐dose; Cohort A 25 mg BID (n = 5)): 837 ± 274 ng/mL | AUCτ, mean ± SD (Multiple‐dose; Cohort A 25 mg BID (n = 5)): 10,038 ± 3283 ng˙h/mL | Cavg, mean ± SD (Multiple‐dose; Cohort B 50 mg BID (n = 6)): 1527 ± 549 ng/mL | AUCτ, mean ± SD (Multiple‐dose; Cohort B 50 mg BID (n = 6)): 18,329 ± 6593 ng˙h/mL | Cavg, mean ± SD (Multiple‐dose; Cohort C 100 mg BID (n = 6)): 3122 ± 1108 ng/mL | AUCτ, mean ± SD (Multiple‐dose; Cohort C 100 mg BID (n = 6)): 37,468 ± 13,298 ng˙h/mL | Cavg, mean ± SD (Multiple‐dose; Cohort D 200 mg BID (n = 5)): 7080 ± 2854 ng/mL | AUCτ, mean ± SD (Multiple‐dose; Cohort D 200 mg BID (n = 5)): 84,960 ± 34,245 ng˙h/mL | Cavg, mean ± SD (Multiple‐dose; Cohort E 400 mg BID (n = 3)): 17,298 ± 5219 ng/mL | AUCτ, mean ± SD (Multiple‐dose; Cohort E 400 mg BID (n = 3)): 207,577 ± 62,626 ng˙h/mL | Cmax (Multiple‐dose; 25 mg): 1150 ± 239 ng/mL | Tmax (Multiple‐dose; 25 mg): 2 h | Cmax (Multiple‐dose; 50 mg): 2220 ± 959 ng/mL | Tmax (Multiple‐dose; 50 mg): 3 h | Cmax (Multiple‐dose; 100 mg): 4870 ± 1890 ng/mL | Tmax (Multiple‐dose; 100 mg): 1.5 h | Cmax (Multiple‐dose; 200 mg): 10700 ng/mL | Tmax (Multiple‐dose; 200 mg): 2 h | Cmax (Multiple‐dose; 400 mg): 26600 ng/mL | Tmax (Multiple‐dose; 400 mg): 1 h | Slope for LnAUCτ (dose proportionality, power model), with 95%CI (Multiple‐dose; multiple doses 25–400 mg BID): 1.09 (95%CI, 0.92–1.26) | Slope for LnCmax (dose proportionality, power model), with 95%CI (Multiple‐dose; multiple doses 25–400 mg BID): 1.13 (95%CI, 0.95–1.31) | Accumulation ratios of AUCτ/AUC0‐t (Multiple‐dose; multiple‐ versus single‐dose phase): greater than 1 | AUC0‐∞, mean ± SD [1, 4]: 5908 ± 3959 ng˙h/mL | AUC0‐t, mean ± SD [1, 4]: 2327 ± 731 ng˙;h/mL | AUC0‐∞, mean ± SD [1, 5]: 14,734 ± 4555 ng˙h/mL | AUC0‐t, mean ± SD [1, 5]: 7897 ± 2055 ng˙;h/mL | AUC0‐∞, mean ± SD [1, 6]: 28,901 ± 13,317 ng˙h/mL | AUC0‐t, mean ± SD [1, 6]: 19,119 ± 7317 ng˙;h/mL | AUC0‐∞, mean ± SD [1, 7]: 66,456 ± 26,211 ng˙h/mL | AUC0‐t, mean ± SD [1, 7]: 38,132 ± 8249 ng˙;h/mL | AUC0‐∞, mean ± SD [1, 8]: 142,007 ± 16,279 ng˙h/mL | AUC0‐t, mean ± SD [1, 8]: 88,243 ± 12,616 ng˙;h/mL | half-life ([1]; human, plasma, oral): 32 to 68 h | Tmax ([1]; human, plasma, oral, Median Tmax, range across doses, single doses 25–400 mg): 1.5 to 3 h | Cmax ([1]; human, plasma, po, 25 mg): 298 ± 77 ng/mL | half-life ([1]; human, plasma, po, 25 mg): 68.4 ± 35 h | Cmax ([1]; human, plasma, po, 50 mg): 709 ± 490 ng/mL | half-life ([1]; human, plasma, po, 50 mg): 51.4 ± 24 h | Cmax ([1]; human, plasma, po, 100 mg): 1510 ± 909 ng/mL | half-life ([1]; human, plasma, po, 100 mg): 31.9 ± 11 h | Cmax ([1]; human, plasma, po, 200 mg): 3030 ± 1210 ng/mL | half-life ([1]; human, plasma, po, 200 mg): 41 ± 17 h | Cmax ([1]; human, plasma, po, 400 mg): 6320 ± 1280 ng/mL | half-life ([1]; human, plasma, po, 400 mg): 38.6 ± 8 h | Slope for LnAUC0‐t (dose proportionality, power model), with 95%CI ([1]; single doses 25–400 mg): 1.29 (95%CI, 1.18‐1.40) | Slope for LnCmax (dose proportionality, power model), with 95%CI ([1]; single doses 25–400 mg): 1.11 (95%CI, 0.97‐1.26) | Frequency and severity of attacks in primary periodic paralysis [2]: significant reduction | Tolerability for extended use (Safety/tolerability; 800 mg total daily dose, short‐term study): intolerable for extended use | Blood potassium decreased, TEAE of any severity, subjects (Safety/tolerability; [9]): 0 | Dizziness, TEAE of any severity, subjects (Safety/tolerability; [9]): 0 | Dysgeusia, TEAE of any severity, subjects (Safety/tolerability; [9]): 0 | Dyspnea, TEAE of any severity, subjects (Safety/tolerability; [9]): 0 | Oral paresthesia, TEAE of any severity, subjects (Safety/tolerability; [9]): 0 | Paresthesia, TEAE of any severity, subjects (Safety/tolerability; [9]): 0 | Subjects discontinuing due to TEAE (Safety/tolerability; [9]): 0 n (%) | Subjects reporting at least 1 TEAE (Safety/tolerability; [9]): 1 (16.7) n (%) | Subjects reporting at least 1 serious TEAE (Safety/tolerability; [9]): 0 n (%) | Total TEAEs reported (Safety/tolerability; [9]): 1 | Treatment‐related AEs reported (Safety/tolerability; [9]): 0 | Blood potassium decreased, TEAE of any severity, subjects (Safety/tolerability; [10]): 0 | Dizziness, TEAE of any severity, subjects (Safety/tolerability; [10]): 0 | Dysgeusia, TEAE of any severity, subjects (Safety/tolerability; [10]): 0 | Dyspnea, TEAE of any severity, subjects (Safety/tolerability; [10]): 0 | Oral paresthesia, TEAE of any severity, subjects (Safety/tolerability; [10]): 0 | Paresthesia, TEAE of any severity, subjects (Safety/tolerability; [10]): 0 | Subjects discontinuing due to TEAE (Safety/tolerability; [10]): 0 n (%) | Subjects reporting at least 1 TEAE (Safety/tolerability; [10]): 1 (16.7) n (%) | Subjects reporting at least 1 serious TEAE (Safety/tolerability; [10]): 0 n (%) | Total TEAEs reported (Safety/tolerability; [10]): 3 | Treatment‐related AEs reported (Safety/tolerability; [10]): 2 | Blood potassium decreased, TEAE of any severity, subjects (Safety/tolerability; [11]): 1 (16.7) | Dizziness, TEAE of any severity, subjects (Safety/tolerability; [11]): 0 | Dysgeusia, TEAE of any severity, subjects (Safety/tolerability; [11]): 0 | Dyspnea, TEAE of any severity, subjects (Safety/tolerability; [11]): 0 | Oral paresthesia, TEAE of any severity, subjects (Safety/tolerability; [11]): 0 | Paresthesia, TEAE of any severity, subjects (Safety/tolerability; [11]): 2 (33.3) | Subjects discontinuing due to TEAE (Safety/tolerability; [11]): 0 n (%) | Subjects reporting at least 1 TEAE (Safety/tolerability; [11]): 4 (66.7) n (%) | Subjects reporting at least 1 serious TEAE (Safety/tolerability; [11]): 0 n (%) | Total TEAEs reported (Safety/tolerability; [11]): 16 | Treatment‐related AEs reported (Safety/tolerability; [11]): 14 | Blood potassium decreased, TEAE of any severity, subjects (Safety/tolerability; [12]): 0 | Dizziness, TEAE of any severity, subjects (Safety/tolerability; [12]): 4 (66.7) | Dysgeusia, TEAE of any severity, subjects (Safety/tolerability; [12]): 3 (50.0) | Dyspnea, TEAE of any severity, subjects (Safety/tolerability; [12]): 3 (50.0) | Oral paresthesia, TEAE of any severity, subjects (Safety/tolerability; [12]): 1 (16.7) | Paresthesia, TEAE of any severity, subjects (Safety/tolerability; [12]): 2 (33.3) | Subjects discontinuing due to TEAE (Safety/tolerability; [12]): 1 n (%) and 1 (16.7) n (%) | Subjects reporting at least 1 TEAE (Safety/tolerability; [12]): 6 (100) n (%) | Subjects reporting at least 1 serious TEAE (Safety/tolerability; [12]): 0 n (%) | Total TEAEs reported (Safety/tolerability; [12]): 36 | Treatment‐related AEs reported (Safety/tolerability; [12]): 33 | Blood potassium decreased, TEAE of any severity, subjects (Safety/tolerability; [13]): 1 (16.7) | Dizziness, TEAE of any severity, subjects (Safety/tolerability; [13]): 3 (50.0) | Dysgeusia, TEAE of any severity, subjects (Safety/tolerability; [13]): 1 (16.7) | Dyspnea, TEAE of any severity, subjects (Safety/tolerability; [13]): 1 (16.7) | Oral paresthesia, TEAE of any severity, subjects (Safety/tolerability; [13]): 1 (16.7) | Paresthesia, TEAE of any severity, subjects (Safety/tolerability; [13]): 4 (66.7) | Subjects discontinuing due to TEAE (Safety/tolerability; [13]): 3 n (%) and 3 (50.0) n (%) | Subjects reporting at least 1 TEAE (Safety/tolerability; [13]): 6 (100) n (%) | Subjects reporting at least 1 moderate TEAE (Safety/tolerability; [13]): 1 (16.7) n (%) | Subjects reporting at least 1 serious TEAE (Safety/tolerability; [13]): 0 n (%) | Total TEAEs reported (Safety/tolerability; [13]): 42 | Treatment‐related AEs reported (Safety/tolerability; [13]): 39 | Dizziness, TEAE of any severity, subjects (Safety/tolerability; [14]): 0 | Dysgeusia, TEAE of any severity, subjects (Safety/tolerability; [14]): 0 | Dyspnea, TEAE of any severity, subjects (Safety/tolerability; [14]): 1 (16.7) | Oral paresthesia, TEAE of any severity, subjects (Safety/tolerability; [14]): 0 | Paresthesia, TEAE of any severity, subjects (Safety/tolerability; [14]): 2 (33.3) | Subjects discontinuing due to TEAE (Safety/tolerability; [14]): 6 n (%) and 6 (100) n (%) | Subjects reporting at least 1 TEAE (Safety/tolerability; [14]): 6 (100) n (%) | Subjects reporting at least 1 moderate TEAE (Safety/tolerability; [14]): 2 (33.3) n (%) | Subjects reporting at least 1 serious TEAE (Safety/tolerability; [14]): 1 (16.7) n (%) | Total TEAEs reported (Safety/tolerability; [14]): 50 | Treatment‐related AEs reported (Safety/tolerability; [14]): 40 | TEAEs reported as moderate (Safety/tolerability; all cohorts): 7 | Dizziness, number of subjects (Safety/tolerability; all cohorts (N = 36)): 7 subjects | Paresthesia (including oral), number of subjects (Safety/tolerability; all cohorts (N = 36)): 12 subjects | Subjects reporting at least 1 TEAE in gastrointestinal system organ class (Safety/tolerability; all cohorts (N = 36)): 28% | Subjects reporting at least 1 TEAE in nervous system organ class (Safety/tolerability; all cohorts (N = 36)): 50% | Subjects withdrawn/discontinued due to AEs (Safety/tolerability; all cohorts, 36 enrolled): 10 subjects | Changes in vital signs or ECG findings (Safety/tolerability; any subject): No clinically relevant changes | Serum potassium, clinically significant reduction in 1 subject (Safety/tolerability; cohort C, poststudy): 2.8 mmol/L | Serious TEAE of rash requiring brief hospitalization, subjects (Safety/tolerability; cohort F): 1 subject | Subjects with below‐normal serum potassium (Safety/tolerability; cohort F): 5 of 6 | Discontinuations to which hypokalemia contributed (Safety/tolerability; cohort F (all 800 mg/day)): 5 of 6 | Serum potassium, lowest recorded value (Safety/tolerability; cohort F, multiple study time points): 2.8 mmol/L | Subjects with clinically significant reductions in serum potassium (Safety/tolerability; cohorts A through E, poststudy): 2 subjects | Subjects with at least one mild‐to‐moderate AE (Safety/tolerability; cohorts D, E, and F): 100% | Effect on CYP2C9‐mediated 7‐methoxy‐4‐(trifluoromethyl)coumarin (MFC) metabolism [3]: relatively weak activator
